High-throughput results: PubChem BioAssay, Broad Institute
Rows were chosen to be rich in hits. Some 3.5% of all compounds tested hit in one or more screens of this group.
Env fusion inh: HIV envelope-mediated fusion inhibition | HeLa-JRFL Env/CEM21 cell fusion, luciferase | AID 651610 | inhibition, % at 12.3 µM | actives 1.1% (n = 360,000);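 active means mean replicate inhibition score of at least 50 and every replicate individually at or above 50; inconclusive means only one of the two criteria met; inactive means mean below 50 and not all replicates reaching 50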;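 further: 0% = plate neutral controls and 100% = maraviroc near 300 nM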
ERAP1 HTS inh: inhibitors of human ERAP1 aminopeptidase. actives 0.15% (n = 340,000). Q9NZ08. recombinant ERAP1, Leu-AMC fluorescence, 60 min. inhibition, % at 10.7 µM;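 active means mean replicate inhibition of at least 30%, or all replicates individually reaching that 30% level; inactive means mean below 30% and not every replicate reaching it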;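 further: 0% = neutral control wells and 100% = L-leucinethiol positive control wells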
Target sequence (Q9NZ08 whole entry, looked up): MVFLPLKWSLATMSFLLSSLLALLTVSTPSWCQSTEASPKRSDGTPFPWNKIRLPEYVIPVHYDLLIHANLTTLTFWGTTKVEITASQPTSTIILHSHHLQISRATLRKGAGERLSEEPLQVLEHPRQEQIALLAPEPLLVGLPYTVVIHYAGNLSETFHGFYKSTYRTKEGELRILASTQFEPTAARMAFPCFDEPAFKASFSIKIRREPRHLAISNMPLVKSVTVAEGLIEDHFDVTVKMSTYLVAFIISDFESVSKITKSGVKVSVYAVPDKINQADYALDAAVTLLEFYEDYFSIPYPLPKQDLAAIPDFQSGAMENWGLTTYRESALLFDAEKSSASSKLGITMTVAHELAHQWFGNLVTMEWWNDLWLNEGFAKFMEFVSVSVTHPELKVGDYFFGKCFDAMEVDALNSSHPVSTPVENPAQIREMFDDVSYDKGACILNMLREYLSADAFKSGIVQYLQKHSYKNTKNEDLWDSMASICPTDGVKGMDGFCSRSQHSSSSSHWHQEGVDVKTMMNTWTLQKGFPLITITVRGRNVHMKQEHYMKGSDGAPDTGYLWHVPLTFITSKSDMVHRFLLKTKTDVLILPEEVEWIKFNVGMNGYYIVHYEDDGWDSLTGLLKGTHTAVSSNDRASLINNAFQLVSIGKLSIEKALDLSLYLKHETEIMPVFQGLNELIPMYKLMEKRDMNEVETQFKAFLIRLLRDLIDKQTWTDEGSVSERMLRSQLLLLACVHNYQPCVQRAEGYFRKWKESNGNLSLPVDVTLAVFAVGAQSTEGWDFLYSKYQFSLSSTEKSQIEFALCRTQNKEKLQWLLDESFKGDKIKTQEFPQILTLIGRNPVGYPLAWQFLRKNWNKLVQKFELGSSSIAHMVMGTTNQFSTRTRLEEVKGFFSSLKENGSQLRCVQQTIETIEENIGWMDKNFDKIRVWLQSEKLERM
Cneo AK release: causes C. neoformans cell lysis. actives 0.2% (n = 360,000). adenylate kinase release luminescence, 4 h; normalised: neutral wells 0, clomiphene wells 100. lysis activity, % at 15 µM. AID 651654;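 active means mean lysis activity across replicates of at least 80%, whatever share of replicates individually reach that level; inactive means mean lysis activity below 80%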
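Assay system: log-phase C. neoformans yeast / Quantity: yeast cell density of 5 × 10^6 cells/mL / Medium: fresh YPD growth medium / Compound: single dose / Timing: static 4 h at 37 °C with compound, 1 h detection / Measured by: adenylate kinase release luminescence / Read-out: lysis from increased AK signal / Benchmarks: Clomiphene as positive lysis control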
MITF act: MITF TRPM1 promoter activation in melanoma cells | SK-MEL-5 TRPM1-promoter luciferase, 24 h; % of positive control, neutral wells = 0 | activation, % at 12.5 µM | actives 0.75% (n = 300,000) | AID 588334;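 active means mean activation of at least 80% with every replicate also reaching 80%; inconclusive means mean reaches 80% but some replicate falls short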;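 further: 0% = neutral control wells and 100% = parthenolide positive control wells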
Wnt act: activates Wnt/beta-catenin signaling in a reporter cell assay; activator, plate reader; activation, % at 9.35 µM; actives 1.2% (n = 300,000); AID 743398; in the data active means activation above about 30%, passing the limit was not always enough; inconclusive means no clear call, values can overlap the other calls;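 further: 0% = neutral control wells and 100% = positive control wells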
esBAF inh: blocks esBAF chromatin remodeling in mouse ES cells; Bmi1-luciferase knock-in reporter, 24 h; 100% = twice the neutral-well signal; reporter increase, % at 12.5 µM; actives 2% (n = 350,000); in the data active means activation above about 40%; inconclusive means no clear call, values can overlap the other calls;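 further: 0% = median of the plate's neutral control wells and 100% = double that signal; a rise in the Bmi1 reporter signal indicates esBAF inhibition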
The depositor's hits bear a star; [ ] = another dose, or the depositor's remark.

For CCc1cc2c(=O)c(-c3cnn(-c4ccccc4)c3)c(C)oc2c(CN2CCCCC2)c1O the results were Env fusion inh 12, Cneo AK release -18, Wnt act -3 and esBAF inh -5.
Cc1noc(C)c1NC(=O)N(C)C[C@H]1Oc2c(NC(=O)Nc3ccc(C(F)(F)F)cc3)cccc2C(=O)N([C@@H](C)CO)C[C@@H]1C was read as ERAP1 HTS inh -1, Cneo AK release 52 and esBAF inh -1.
For Cn1c(NC(=S)Nc2ccccc2)nc2ccccc21 the results were MITF act 5 and Wnt act 41*.
Screening CN1C(=O)c2cc(NC(=O)c3cscn3)ccc2OC[C@H]2O[C@H](CC(=O)NCc3ccc(Cl)c(Cl)c3)CC[C@@H]21 returned Env fusion inh inconclusive, ERAP1 HTS inh -4, Cneo AK release 0 and esBAF inh -3.
Screening C[C@@H]1CN([C@@H](C)CO)C(=O)Cc2cc(NC(=O)CCN3CCOCC3)ccc2O[C@@H]1CN(C)C returned ERAP1 HTS inh 2, Cneo AK release 7 and esBAF inh 1.
`Fc1ccc(-n2nnnc2-c2cnc(-c3cccs3)nc2C(F)(F)F)cc1` gave Env fusion inh 77*.
Screening C[C@@H]1CN([C@@H](C)CO)C(=O)Cc2cc(NS(=O)(=O)c3cccs3)ccc2O[C@H]1CN(C)C(=O)Nc1ccc(C(F)(F)F)cc1 returned Env fusion inh 4[16.7 µM], ERAP1 HTS inh 1, Cneo AK release -1 and esBAF inh -3.
`COc1ccccc1CNc1ncnc2cc(Cl)ccc12` gave Env fusion inh 12, ERAP1 HTS inh -3, MITF act -21 and Wnt act -2.
For CC(C)(C)SCCNC(=O)CN(c1ccc(F)cc1)S(=O)(=O)c1ccccc1 the results were Env fusion inh 16, ERAP1 HTS inh -5, Cneo AK release 210*, MITF act -4, Wnt act 15 and esBAF inh -4.
Screening COc1cccc2c1C(=O)c1ccc3ccccc3c1C2=O returned Cneo AK release -3, MITF act 41 and esBAF inh 47*.
`Cc1ccc(S(=O)(=O)Nc2cccc3c2O[C@@H](CN(C)S(C)(=O)=O)[C@@H](C)CN([C@@H](C)CO)C3=O)cc1` gave Env fusion inh -8[16.7 µM], ERAP1 HTS inh 8, Cneo AK release -2 and esBAF inh 5.
O=C(Oc1c(CN2CCOCC2)cc(Cl)c2cccnc12)c1ccccc1Cl was read as Env fusion inh 8, ERAP1 HTS inh -1, Cneo AK release 4, MITF act -75, Wnt act 1 and esBAF inh 10.
For Cn1c(/C=C/c2ccccc2)nc2ccccc2c1=O the results were Env fusion inh -32, ERAP1 HTS inh 9, Cneo AK release -1, MITF act 26, Wnt act 18 and esBAF inh 34.
`CC=Cc1ccc2n(c1=O)C[C@H]1[C@H](CO)[C@@H](C(=O)NCc3cccc(F)c3)[C@@H]2N1S(C)(=O)=O` (mixture of isomers) gave ERAP1 HTS inh -2, Cneo AK release 0 and esBAF inh 0.
Screening Cc1cccc(Nc2nc(N)nc(CSc3nccn3C)n2)c1 returned Env fusion inh -153, Cneo AK release -1 and esBAF inh 53*.
Screening COc1ccc(NC(=O)Nc2ccc3c(c2)[C@@H]2C[C@@H](CC(=O)N4CCCCC4)O[C@H](CO)[C@@H]2O3)cc1 returned ERAP1 HTS inh -4, Cneo AK release -53 and esBAF inh -6.
`CN(C)C(=O)c1cccc(-c2ccc3c(c2)[C@H]2[C@H](CCN2C(=O)c2cnccn2)[C@H](CO)N3)c1` gave ERAP1 HTS inh 2, Cneo AK release 1 and esBAF inh -3.
For C[C@@H]1CN([C@@H](C)CO)C(=O)c2cc(NC(=O)Nc3ccccc3)ccc2O[C@@H]1CN(C)Cc1ccc(Oc2ccccc2)cc1 the results were Env fusion inh 14[16.7 µM], ERAP1 HTS inh 2, Cneo AK release 5 and esBAF inh 0.
Screening Cc1ccc(Sc2ncccc2N)cc1 returned Env fusion inh 1, ERAP1 HTS inh 6, Cneo AK release -2 and Wnt act 7.
For COc1ccc(NC(=O)CC2CCCCC2)cc1OC the results were Env fusion inh -24, Cneo AK release 1, MITF act 34, Wnt act 8 and esBAF inh 29.
`c1ccc(CCNc2ncnc3c2cnn3-c2ccccc2)cc1` gave ERAP1 HTS inh 0, Cneo AK release -3, MITF act 67 and esBAF inh 72*.
For CC(=O)N1CCN(C(=O)c2ccc(-c3ccccc3Cl)o2)CC1 the results were ERAP1 HTS inh -1, Cneo AK release -3, MITF act 65, Wnt act 25 and esBAF inh 47*.
Screening C[C@H]1CN([C@@H](C)CO)C(=O)Cc2cc(NC(=O)Cc3ccccc3)ccc2O[C@H]1CN(C)S(=O)(=O)c1ccccc1 returned Env fusion inh 73*[16.7 µM], ERAP1 HTS inh 2, Cneo AK release 1 and esBAF inh -1.
Cc1ccc(CNC(=O)C2(S(=O)(=O)c3ccc(C)cc3)CC2)cc1 was read as Env fusion inh 22, ERAP1 HTS inh -1, Cneo AK release 0, MITF act -1, Wnt act 1 and esBAF inh 6.
Screening CNC[C@H]1Oc2c(NC(=O)Nc3ccc4c(c3)OCO4)cccc2C(=O)N([C@H](C)CO)C[C@@H]1C returned Env fusion inh 64*[16.7 µM], Cneo AK release 0 and esBAF inh 5.
CC[C@@]12C(=O)N(c3ccc(C)cc3)C(=O)N1[C@H](c1ccc(Br)cc1)[C@@H]1C(=O)N(C(C)(C)C)C(=O)[C@@H]12 was read as Env fusion inh 86*, ERAP1 HTS inh 1, Cneo AK release -2, MITF act 80, Wnt act -5 and esBAF inh 37.
`O=C(C1CC1)N1CCCCN2[C@H](CO)[C@@H](c3ccc(C#CC4CC4)cc3)[C@@H]2C1` gave ERAP1 HTS inh -2 and Cneo AK release -2.
Screening COc1cc(/C=C2\SC(=S)N(CCC(=O)Nc3cccc(O)c3)C2=O)cc(OC)c1OC returned Env fusion inh 2, ERAP1 HTS inh 2, Cneo AK release 0, MITF act -1, Wnt act -1 and esBAF inh 5.
CN1CCN(c2ccc(NC(=O)c3ccco3)cc2Cl)CC1 was read as Env fusion inh -47, ERAP1 HTS inh -2, Cneo AK release -5, MITF act 15, Wnt act 19 and esBAF inh -1.
Screening C=CCN(C(=O)CN1CCCCC1)c1nc(-c2ccccc2)cs1 returned Env fusion inh -10, ERAP1 HTS inh 1, Cneo AK release 0, MITF act 48, Wnt act 8 and esBAF inh 30.
